The values below come from ChEMBL document CHEMBL1124524, “Organic phosphorus compounds. 2. Synthesis and coronary vasodilator activity of (benzothiazolylbenzyl) phosphonate derivatives” (1989).

This assay concerns Cavia porcellus. Briefly: Maximum increase in the coronary flow of isolated guinea pig heart when a dose of 10 ug/heart is administered. It counts as functional. In a few lines: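 Langendorff-perfused isolated guinea pig heart, with Krebs-Henseleit fluid gassed with 95% O2/5% CO2, at 34 ± 1 °C and 60 cm H2O perfusion pressure. Compound was dissolved in propylene glycol at 100 μg/mL and infused at 0.1 mL/min. Coronary flow was read by electromagnetic flowmeter before and after infusion and expressed as percentage gain; mean ± SE of five experiments.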

With `CCOP(=O)(Cc1ccc(-c2nc3ccccc3[nH]2)nc1)OCC`, the “Max increase in coronary flow” value is given as 27.1%.
As to `CCOP(=O)(Cc1ccc(-c2nc3ccccc3o2)nc1)OCC`, the “Max increase in coronary flow” value is 38.7%.
`CCOP(=O)(Cc1ccc(-c2nc(-c3ccccc3)c(-c3ccccc3)s2)cc1)OCC`: the “Max increase in coronary flow” value is 23%.
For the compound `CCOP(=O)(OCC)OCc1ccc(-c2nc3ccccc3s2)cc1`, the “Max increase in coronary flow” value is 47.7%.
For `CCOP(=O)(CCOc1ccc(-c2nc3ccccc3s2)cc1)OCC`, the “Max increase in coronary flow” value was 27.2%.
On to `CCOP(=O)(CCc1ccc(-c2nc3ccccc3s2)cc1)OCC`, for which the “Max increase in coronary flow” value amounted to 40.7%.
As for `CCOP(=O)(Cc1ccc(-c2nccs2)nc1)OCC`, the “Max increase in coronary flow” value was 23.2%.
Regarding `CCOP(=O)(/C=C/c1ccc(-c2nc3ccccc3s2)cc1)OCC`, the “Max increase in coronary flow” value was 49.5%.
With `CCOP(=O)(Cc1ccc(-c2nc3ccccc3s2)s1)OCC`, the “Max increase in coronary flow” value was determined as 51.1%.
Take `CCOP(=O)(Cc1ccc(-c2nc3ccccc3s2)cc1)OCC` [FOSTEDIL]: the “Max increase in coronary flow” value worked out at 79.9%.
In the case of `CCOP(=O)(Cc1ccc(-c2nc(-c3ccccc3)cs2)cc1)OCC`, the “Max increase in coronary flow” value came to 60.3%.
Turning to `CCOP(=O)(OCC)c1ccc(-c2nc3ccccc3s2)cc1`, the “Max increase in coronary flow” value was 27.2%.
In the case of `CCOP(=O)(Cc1cccnc1)OCC`, the “Max increase in coronary flow” value is given as 21.4%.
Take `CCOP(=O)(Cc1ccc(-c2nc3ccccc3s2)nc1)OCC`: the “Max increase in coronary flow” value is 94%.
